# ChEMBL document CHEMBL2086314, “Synthesis and anticonvulsant activity of new N-Mannich bases derived from 3-(2-fluorophenyl)- and 3-(2-bromophenyl)-pyrrolidine-2,5-diones. Part II” (Bioorg Med Chem, 2012)
# Active and inactive are the calls of the source. The calls are words filed in the database; no cut-off is given here.
# Tests used:
# Mus musculus [1] = assay: Anticonvulsant activity in CF-1 albino mouse assessed as protection from maximal electric shock-induced seizures at 300 mg/kg, ip measured after 0.5 hrs; type: functional, organism-based; parameters: dose 300 mg/kg
# Summary of the method: (§1)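 Male CF-1 mice dosed ip at 30, 100 or 300 mg/kg, suspension in 0.5% methylcellulose/water. MES: corneal electrodes primed with electrolyte containing anaesthetic, 50 mA, 60 Hz, 0.2 s. Examined 0.5 and 4 h after dosing. Value is the minimum dose protecting half or more of the animals.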
# Mus musculus [2] = assay: Anticonvulsant activity in ip dosed CF-1 albino mouse assessed as protection against subcutaneous pentylenetetrazol-induced seizures measured after 4 hrs; type: functional; conditions: read-out: MED
# Summary of the method: (§2)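 scPTZ test in male CF-1 mice. Compound suspended in 0.5% methylcellulose/water, ip at 30, 100 or 300 mg/kg. Pentylenetetrazole 85 mg/kg (CD97, clonic seizures lasting at least 5 s) given subcutaneously at the test time, read at 0.5 and 4 h. Value is the minimum dose protecting half or more of the animals.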
# Mus musculus [3] = assay: Anticonvulsant activity in CF-1 albino mouse assessed as protection from maximal electric shock-induced seizures at 300 mg/kg, ip measured after 4 hrs; type: functional, organism-based; parameters: dose 300 mg/kg; summary of the method: as §1
# Mus musculus [4] = assay: Neurotoxicity in CF-1 albino mouse assessed as motor impairment at 300 mg/kg, ip measured after 0.5 hrs by rotarod test; type: toxicity, organism-based; parameters: dose 300 mg/kg, route intraperitoneal; conditions: in vivo
# Summary of the method: (§3)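 Rotarod neurotoxicity in male CF-1 mice given ip doses of 30, 100 or 300 mg/kg (0.5% methylcellulose suspension), examined 0.5 and 4 h after dosing. Impairment means failing to hold balance on the rod for 1 min. Value is the minimum dose causing toxicity in half or more of the animals; response comments are recorded.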
# Mus musculus [5] = assay: Neurotoxicity in CF-1 albino mouse assessed as motor impairment at 300 mg/kg, ip measured after 4 hrs by rotarod test; type: toxicity, organism-based; parameters: dose 300 mg/kg, route intraperitoneal; conditions: in vivo; summary of the method: as §3
# Mus musculus [6] = assay: Anticonvulsant activity in ip dosed CF-1 albino mouse assessed as protection against subcutaneous pentylenetetrazol-induced seizures measured after 0.5 hrs; type: functional; conditions: read-out: MED; summary of the method: as §2
# Mus musculus [7] = assay: Anticonvulsant activity in ip dosed CF-1 albino mouse assessed as protection from maximal electric shock-induced seizures measured after 4 hrs; type: functional; conditions: read-out: MED; summary of the method: as §1
# Mus musculus [8] = assay: Neurotoxicity in ip dosed CF-1 albino mouse assessed as motor impairment measured after 0.5 hrs by rotarod test; type: toxicity, organism-based; conditions: in vivo; summary of the method: as §3
# Mus musculus [9] = assay: Anticonvulsant activity in CF-1 albino mouse assessed as protection against subcutaneous pentylenetetrazol-induced seizures at 300 mg/kg, ip measured after 4 hrs; type: functional, organism-based; parameters: dose 300 mg/kg; summary of the method: as §2
# Mus musculus [10] = assay: Neurotoxicity in CF-1 albino mouse assessed as myoclonic jerks at 300 mg/kg, ip measured after 0.5 hrs by rotarod test; type: toxicity, organism-based; parameters: dose 300 mg/kg, route intraperitoneal; conditions: in vivo
# Mus musculus [11] = assay: Anticonvulsant activity in CF-1 albino mouse assessed as protection against 6 Hz psychomotor seizure at 100 mg/kg, ip measured after 0.25 hrs; type: functional; conditions: route intraperitoneal
# Summary of the method: (§4)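 6-Hz psychomotor seizure in male CF-1 mice, compound suspended in 0.5% methylcellulose/water, given ip (100 or 75 mg/kg). Corneal stimulation with 0.2 ms monopolar rectangular pulses at 6 Hz for 3 s, 32 mA, constant-current device. Protected if normal exploratory behaviour resumes within 10 s. Tested 0.25–4 h after dosing; value is mice protected out of four.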
# Mus musculus [12] = assay: Anticonvulsant activity in CF-1 albino mouse assessed as protection against 6 Hz psychomotor seizure at 100 mg/kg, ip measured after 0.5 hrs; type: functional; conditions: route intraperitoneal; summary of the method: as §4
# Mus musculus [13] = assay: Anticonvulsant activity in CF-1 albino mouse assessed as protection against 6 Hz psychomotor seizure at 100 mg/kg, ip measured after 1 hr; type: functional; conditions: route intraperitoneal; summary of the method: as §4
# Mus musculus [14] = assay: Anticonvulsant activity in CF-1 albino mouse assessed as protection against 6 Hz psychomotor seizure at 100 mg/kg, ip measured after 2 hrs; type: functional; conditions: route intraperitoneal; summary of the method: as §4
# Mus musculus [15] = assay: Anticonvulsant activity in CF-1 albino mouse assessed as protection against 6 Hz psychomotor seizure at 100 mg/kg, ip measured after 4 hrs; type: functional; conditions: route intraperitoneal; summary of the method: as §4
# Mus musculus [16] = assay: Anticonvulsant activity in CF-1 albino mouse assessed as protection against subcutaneous pentylenetetrazol-induced seizures at 300 mg/kg, ip measured after 0.5 hrs; type: functional, organism-based; parameters: dose 300 mg/kg; summary of the method: as §2
# Rattus norvegicus [17] = assay: Anticonvulsant activity in Sprague-Dawley rat assessed as protection from maximum electric shock-induced seizures at 30 mg/kg, po measured after 0.25 hrs; type: functional
# Summary of the method: (§5)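 Male Sprague–Dawley rats, four per group, given 30 mg/kg orally as a suspension in 0.5% methylcellulose/water. MES stimulus 150 mA, 60 Hz, 0.2 s via corneal electrodes. Tested at 0.25, 0.5, 1, 2 and 4 h; value is rats protected out of four.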
# Rattus norvegicus [18] = assay: Anticonvulsant activity in Sprague-Dawley rat assessed as protection from maximum electric shock-induced seizures at 30 mg/kg, po measured after 0.5 hrs; type: functional; summary of the method: as §5
# Rattus norvegicus [19] = assay: Anticonvulsant activity in Sprague-Dawley rat assessed as protection from maximum electric shock-induced seizures at 30 mg/kg, po measured after 1 hr; type: functional; summary of the method: as §5
# Rattus norvegicus [20] = assay: Anticonvulsant activity in Sprague-Dawley rat assessed as protection from maximum electric shock-induced seizures at 30 mg/kg, po measured after 2 hrs; type: functional; summary of the method: as §5
# Rattus norvegicus [21] = assay: Anticonvulsant activity in Sprague-Dawley rat assessed as protection from maximum electric shock-induced seizures at 30 mg/kg, po measured after 4 hrs; type: functional; summary of the method: as §5
# Rattus norvegicus [22] = assay: Neurotoxicity in Sprague-Dawley rat assessed as motor impairment at 30 mg/kg, po by rotarod test; type: toxicity, organism-based; parameters: dose 30 mg/kg, route oral; conditions: in vivo
# Summary of the method: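 Male Sprague–Dawley rats, four animals, oral 30 mg/kg in 0.5% methylcellulose/water. Motor impairment on the rotarod (failure to keep balance for 1 min) assessed alongside MES at five times from 0.25 to 4 h.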
# Rattus norvegicus [23] = assay: Anticonvulsant activity in po dosed Sprague-Dawley rat assessed as protection from maximum electric shock-induced seizures; type: functional
# Summary of the method: (§6)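 Male Sprague–Dawley rats dosed orally (0.5% methylcellulose suspension). MES 150 mA, 60 Hz, 0.2 s; rotarod impairment is failure to keep balance for 1 min. Groups of eight, at the previously estimated time of peak effect, with doses varied until at least three points fell in the 10–90% range. ED50/TD50 with 95% confidence intervals from regression; PI = TD50/ED50.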
# Rattus norvegicus [24] = assay: Anticonvulsant activity in po dosed maximum electric shock-induced Sprague-Dawley rat assessed as time of peak effect; type: functional; summary of the method: as §6
# Mus musculus [25] = assay: Anticonvulsant activity in ip dosed CF-1 albino mouse assessed as protection from maximal electric shock-induced seizures measured after 0.5 hrs; type: functional; conditions: read-out: MED; summary of the method: as §1
# [26] = Neurotoxicity in po dosed Sprague-Dawley rat assessed as motor impairment measured at time of peak effect by rotarod test; type: toxicity, organism-based; conditions: in vivo; summary of the method: as §6
Structure (SMILES),Activity (Mus musculus [1]),Activity (Mus musculus [4]),Activity (Mus musculus [5]),minimal effective dose (Mus musculus [6]) [mg/kg],minimal effective dose (Mus musculus [7]) [mg/kg],Activity (Mus musculus [9]),Activity (Mus musculus [11]) [%],Activity (Mus musculus [12]) [%],Activity (Mus musculus [13]) [%],Activity (Mus musculus [14]) [%],Activity (Mus musculus [15]) [%],Activity (Rattus norvegicus [17]) [%],Activity (Rattus norvegicus [18]) [%],Activity (Rattus norvegicus [19]) [%],Activity (Rattus norvegicus [20]) [%],Activity (Rattus norvegicus [21]) [%],Activity (Rattus norvegicus [22]),also measured
CCC1(C)CC(=O)NC1=O (configuration not stated) [ETHOSUXIMIDE],inactive,Non-toxic,Non-toxic,100,,,,,,,,,,,,,,minimal effective dose (Mus musculus [2]): 300 mg/kg; Activity (Mus musculus [3]): inactive
O=C1CC(c2ccccc2F)C(=O)N1CN1CCN(c2ncccn2)CC1 (racemic),inactive,,Non-toxic,300,100,inactive,,,,,,,,,,,,MTC (Mus musculus [8]): 300 mg/kg; Activity (Mus musculus [10]): Toxic
O=C1CC(c2ccccc2Br)C(=O)N1CN1CCN(c2ccccc2F)CC1 (racemic),inactive,Non-toxic,Non-toxic,,,,0,25,25,25,25,,,,,,,Activity (Mus musculus [3]): inactive
O=C1CC(c2ccccc2Br)C(=O)N1CN1CCN(C2CCCCC2)CC1 (racemic),inactive,Non-toxic,Non-toxic,,100,inactive,,,,,,50,50,100,25,25,Non-toxic,Activity (Mus musculus [16]): inactive; ED50 (Rattus norvegicus [23]): < 240 mg/kg; Time (Rattus norvegicus [24]): 2 h
O=C1CC(c2ccccc2F)C(=O)N1CN1CCN(c2ccc(Cl)cc2)CC1 (racemic),inactive,Non-toxic,Non-toxic,,100,,25,50,25,0,0,0,0,0,25,50,Non-toxic,
O=C1CC(c2ccccc2Br)C(=O)N1CN1CCOCC1 (racemic),,,Non-toxic,300,100,inactive,,,,,,0,0,0,0,25,Non-toxic,minimal effective dose (Mus musculus [25]): 100 mg/kg; MTC (Mus musculus [8]): 300 mg/kg
O=C1CC(c2ccccc2Br)C(=O)N1CN1CCN(c2ccc(Cl)cc2)CC1 (racemic),inactive,Non-toxic,Non-toxic,,300,,,,,,,,,,,,,
Cl.Cl.O=C1CC(c2ccccc2F)C(=O)N1CN1CCN(CCO)CC1 (racemic),,Non-toxic,Non-toxic,300,100,inactive,50,25,0,0,0,25,25,50,25,25,Non-toxic,Activity (Mus musculus [10]): Toxic; ED50 (Rattus norvegicus [23]): > 500 mg/kg; TD50 [26]: > 500 mg/kg; Time (Rattus norvegicus [24]): 0.5 h
